Screening data from PubChem BioAssay.
This is a sample that favours compounds with a hit; in the whole collection about 3% have one here.
Casp6 inh = blocks human caspase-6 cleavage activity | P55212 | purified caspase-6, Z-VEID-R110 cleavage fluorescence | inhibition, % at 12.5 µM | 350,000 tested, 0.53% active | AID 686996;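 active = mean inhibition across replicates at least about 35%, with every replicate also reaching that limit, limit read from the data; inconclusive = only one of the two criteria met; inactive = neither criterion met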;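 note: 0% = median of neutral control wells and 100% = no fluorescence left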
Wnt bcat act = activates Wnt/beta-catenin signaling in a reporter cell assay | activation, % at 9.35 µM | activator, plate reader | 300,000 tested, 1.2% active; in the data active = activation above about 30%, passing the limit was not always enough; inconclusive = no clear call, values can overlap the other calls;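 note: 0% = neutral control wells and 100% = positive control wells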
NSD2 inh = NSD2 (human) methyltransferase inhibition; NSD2 peptide methylation, AlphaScreen, 120 min; inhibition, % at 12.5 µM; 310,000 tested, 0.54% active; AID 743445; in the data active = inhibition above about 50%
Target sequence (O96028 whole entry, looked up): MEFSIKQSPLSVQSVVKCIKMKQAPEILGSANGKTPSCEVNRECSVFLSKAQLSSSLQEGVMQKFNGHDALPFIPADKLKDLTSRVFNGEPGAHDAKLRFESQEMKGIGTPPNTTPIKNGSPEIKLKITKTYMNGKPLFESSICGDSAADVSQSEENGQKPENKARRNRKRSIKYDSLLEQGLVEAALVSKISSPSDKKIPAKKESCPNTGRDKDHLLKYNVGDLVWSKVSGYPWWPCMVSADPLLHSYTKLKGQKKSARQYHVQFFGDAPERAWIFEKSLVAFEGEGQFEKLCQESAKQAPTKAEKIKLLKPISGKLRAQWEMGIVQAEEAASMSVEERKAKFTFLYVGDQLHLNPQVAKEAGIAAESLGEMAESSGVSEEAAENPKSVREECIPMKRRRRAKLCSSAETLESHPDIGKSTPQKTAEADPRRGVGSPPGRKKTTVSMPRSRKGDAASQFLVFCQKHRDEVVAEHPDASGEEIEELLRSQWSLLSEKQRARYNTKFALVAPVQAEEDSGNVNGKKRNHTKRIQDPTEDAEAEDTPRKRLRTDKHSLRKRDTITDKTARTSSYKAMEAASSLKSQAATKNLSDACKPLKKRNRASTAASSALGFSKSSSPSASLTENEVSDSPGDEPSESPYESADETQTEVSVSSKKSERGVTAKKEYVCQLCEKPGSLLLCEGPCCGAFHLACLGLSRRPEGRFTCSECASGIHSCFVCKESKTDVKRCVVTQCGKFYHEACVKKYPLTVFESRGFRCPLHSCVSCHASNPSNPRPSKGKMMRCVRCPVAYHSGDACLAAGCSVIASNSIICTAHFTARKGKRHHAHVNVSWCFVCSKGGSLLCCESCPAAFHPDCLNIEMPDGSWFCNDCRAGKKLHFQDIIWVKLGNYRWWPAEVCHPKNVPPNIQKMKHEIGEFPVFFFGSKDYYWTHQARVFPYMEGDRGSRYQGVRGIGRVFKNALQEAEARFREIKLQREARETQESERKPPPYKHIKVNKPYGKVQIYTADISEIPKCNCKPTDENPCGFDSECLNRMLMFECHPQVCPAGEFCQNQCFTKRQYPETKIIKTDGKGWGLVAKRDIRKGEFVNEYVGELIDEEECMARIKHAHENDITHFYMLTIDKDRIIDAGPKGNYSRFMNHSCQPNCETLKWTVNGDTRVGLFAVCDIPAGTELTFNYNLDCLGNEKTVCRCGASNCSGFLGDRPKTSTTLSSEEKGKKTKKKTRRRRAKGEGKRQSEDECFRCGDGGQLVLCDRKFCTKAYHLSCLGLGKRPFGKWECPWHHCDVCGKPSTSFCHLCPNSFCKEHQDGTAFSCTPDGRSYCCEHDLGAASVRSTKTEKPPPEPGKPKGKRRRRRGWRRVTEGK
MITF act = increases MITF-driven TRPM1 promoter luciferase signal | SK-MEL-5 TRPM1-promoter luciferase, 24 h; % of positive control, neutral wells = 0 | activation, % at 12.5 µM | 300,000 tested, 0.75% active | AID 588334;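 active = mean activation of at least 80% with every replicate also reaching 80%; inconclusive = mean reaches 80% but some replicate falls short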;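 note: 0% = neutral control wells and 100% = parthenolide positive control wells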
Xi reactivation = activators of X-chromosome reactivation in mouse fibroblasts | XiGFP mouse fibroblasts, % GFP-positive cells imaging, 3 d; cells co-treated with 5-aza-dC sensitizer; scaled so ellipticine positive control = 100% | 360,000 tested, 0.055% active | AID 743238 | activation, % at 7.58 µM;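 active = mean normalized replicate activation at least 10% and every replicate at or above 10%; inconclusive = only one of the two criteria met; inactive = mean below 10% and not all replicates reach 10%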;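 note: 0% = median of on-plate neutral control wells and 100% = ellipticine 6 µM median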
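System: 68-5-11 XiGFP fibroblast line | Buffer or medium: DMEM containing 5-aza-dC | Compound: Single point | Times: Compounds 3 days, fix/stain 15 min at room temperature | Benchmarks: Positive control ellipticine, 6 µM final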
esBAF inh = SWI/SNF esBAF complex inhibition | mouse ES cells, Bmi1-luciferase knock-in reporter, 24 h; 100% = twice the neutral-well signal | AID 602393 | 350,000 tested, 2% active | reporter increase, % at 12.5 µM; in the data active = activation above about 40%; inconclusive = no clear call, values can overlap the other calls;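 note: 0% = median of the plate's neutral control wells and 100% = double that signal; a rise in the Bmi1 reporter signal indicates esBAF inhibition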
* = called active by the depositor.

Results for CCCNC(=O)N1[C@H](CO)[C@@H]2c3ccccc3N(C(=O)c3ccc(F)cc3)C[C@@H]21 ?
Casp6 inh: -3; Xi reactivation: 0; esBAF inh: -5

Results for O=c1c2c(nc3cc(-c4ccccc4)[nH]n13)CCC2 ?
NSD2 inh: 0; MITF act: 15; esBAF inh: 25

What do the screens show for `Cc1cc(/C=C2\C(=N)N3N=CSC3=NC2=O)c(C)n1Cc1ccccc1`?
Casp6 inh: 3; Wnt bcat act: 36*; NSD2 inh: 8; MITF act: 22; Xi reactivation: 0; esBAF inh: 38

How did O=C(/C=C/NNC(=O)c1ccccc1O)c1ccccc1 do in these assays?
Casp6 inh: 1; Wnt bcat act: 0; NSD2 inh: -1; MITF act: 0; Xi reactivation: 0; esBAF inh: 61*

How did COc1cc(N2CCOCC2)ccc1C=C(C#N)C#N do in these assays?
Casp6 inh: 4; Wnt bcat act: 0; NSD2 inh: -1; MITF act: -5; Xi reactivation: 0; esBAF inh: -3

What do the screens show for `CCOC(=O)c1c(C)[nH]c(O)c1C=Nc1ccccc1`?
Wnt bcat act: 2; NSD2 inh: -1; esBAF inh: 1

What do the screens show for `Cc1cc(C(=O)COC(=O)c2ccc(O)cc2O)c(C)n1C(C)C`?
Casp6 inh: 5; Wnt bcat act: 53*; NSD2 inh: 1; MITF act: 85*; Xi reactivation: 0; esBAF inh: 61*

What do the screens show for `N#Cc1ccc(NC(=O)c2cccs2)nc1`?
Casp6 inh: -1; Wnt bcat act: 6; NSD2 inh: 0; MITF act: 86*; Xi reactivation: 0; esBAF inh: inconclusive

Results for Clc1ccc2nc(-c3ccccc3)c(CN3CCOCC3)n2c1 ?
NSD2 inh: 18; MITF act: 6

How did CCOC(=O)CNc1c(-c2ccccc2)nc2ccc(Cl)cn12 do in these assays?
Wnt bcat act: 23; NSD2 inh: 0; MITF act: 13; esBAF inh: 36

How did O=C(COc1ccccc1)Nc1nnc(C23CC4CC(CC(C4)C2)C3)s1 do in these assays?
Casp6 inh: 2; Wnt bcat act: 24; Xi reactivation: 0; esBAF inh: 48*

Results for CC(=O)Nc1cccc2cc(S(=O)(=O)O)ccc12 ?
Casp6 inh: 44*; NSD2 inh: 5; Xi reactivation: 0

Results for Cc1cc(CNC(=O)c2cc(COc3ccc(F)c(F)c3)on2)nn1C ?
Casp6 inh: -4; Wnt bcat act: 29; NSD2 inh: -6; MITF act: 86*; Xi reactivation: 0; esBAF inh: 65*

What do the screens show for `O=C(NCC[C@H]1CC[C@H](NS(=O)(=O)c2ccc(F)cc2)[C@@H](CO)O1)Nc1ccc(F)cc1`?
Casp6 inh: -190; Xi reactivation: 0; esBAF inh: 8

Results for CCCCNC(=S)NNC(=O)c1csc(C(C)C)c1 ?
NSD2 inh: -7; esBAF inh: 26

What do the screens show for `Cc1nn(-c2ccccc2)c(/N=C/c2ccccc2O)c1-c1ccccc1`?
Wnt bcat act: 129*; NSD2 inh: 35; MITF act: 56; Xi reactivation: 0

Results for C[C@@H]1CCCCO[C@H](CN(C)Cc2ccncc2)[C@@H](C)CN([C@@H](C)CO)C(=O)c2cc(NC(=O)Nc3ccccc3)ccc2O1 ?
Casp6 inh: -2; Xi reactivation: 0

How did Cc1ccc(NC(=S)N=Nc2c(O)[nH]c3ccccc23)cc1 do in these assays?
Casp6 inh: 6; Wnt bcat act: 16; NSD2 inh: -15; MITF act: -2; Xi reactivation: 0

What do the screens show for `OCc1cn(-c2ccccc2)nc1-c1cc2ccccc2o1`?
Casp6 inh: 0; Wnt bcat act: 57*; NSD2 inh: -1; MITF act: 73; Xi reactivation: 1; esBAF inh: inconclusive
